# Experimental data from different studies.
# Protocols differ between the studies behind these lines.
# Organism: Severe acute respiratory syndrome coronavirus 2
SMILES,test,system,conditions,inhibition [%]
C=C[C@@](C)(/C=C/c1ccc(O)cc1)CCC=C(C)C,cytopathic effect,Vero C1008,100 µM,0
CC1=C(C/C=C(\C)CC/C=C(\C)Cc2cccc3ccccc23)C(=O)c2ccccc2C1=O,"viral replication, inhibitor",VeroE6/TMPRSS2,"100 µM, 72 h",48
CC1CCC2c3c(c4ccccc4n3Cc3ccccc3)CCN2C1 (stereo not shown),"viral replication, inhibitor",Vero C1008,1 µM,54.3
O=C(/C=C/c1ccc(O)c(O)c1/C=C/c1ccc(O)c(O)c1)O[C@H](Cc1ccc(O)c(O)c1)C(=O)O,cytopathic effect,Vero C1008,6.25 µM,0
Cc1cc(NC(=O)c2cc3c(=O)n4cccc(C)c4nc3n2C)ccc1Br,viral replication,Vero,10 nM,8.19
Oc1c(Cl)cc(Cl)c2cccnc12,"viral replication, inhibitor",Vero C1008,30 µM,89.8
CN=c1nc(-c2ccc(OC)c(OC)c2)n(-c2ccc(F)cc2)s1,"viral replication, inhibitor, qPCR",Vero C1008,"50 µM, 24 h",21.5
O=C(O)C1=CC(=C(c2ccc(O)c(C(=O)O)c2)c2ccc(O)c(C(=O)O)c2)C=CC1=O,viral replication,Vero C1008,50 µM,80
NC[C@@H]1O[C@H](O[C@H]2[C@@H](O)[C@H](O[C@@H]3[C@@H](O)[C@H](N)C[C@H](N)[C@H]3O[C@H]3O[C@H](CO)[C@@H](O)[C@H](O)[C@H]3N)O[C@@H]2CO)[C@H](N)[C@@H](O)[C@@H]1O,viral replication,Vero C1008,50 µM,2
Cn1c(C(=O)Nc2ccc(Cl)cc2)cc2c(=O)n3ccccc3nc21,viral replication,Vero,0.1 µM,37.7
CC1=C(/C=C/C(C)=C/C=C/C(C)=C/C(=O)O)C(C)(C)CCC1,"viral replication, inhibitor",Vero C1008,1 µM,42.1
Cc1cccn2c(=O)c3cc(C(=O)Nc4ccc(N(C)C)cc4)n(C)c3nc12,viral replication,Vero,10 µM,94.2
C=C1C[C@H]2[C@@](C)(C(=O)C(O)=C3C(C)(C)C(=O)CC[C@@]32C)[C@@H]2C(=O)O[C@@](C)(C(=O)OC)C(=O)[C@@]12C,"viral replication, inhibitor",Calu-3,50 µM,82.1
CCN(CC)CCCC(C)Nc1ccnc2cc(Cl)ccc12 (stereo not shown),"viral replication, inhibitor",Vero C1008,1 µM,48.7
[H]/N=C(/N)SCCCn1cc(C2=C(c3cn(C)c4ccccc34)C(=O)NC2=O)c2ccccc21,viral replication,Vero C1008,50 µM,15
Oc1c(I)cc(Cl)c2cccnc12,"viral replication, inhibitor",Vero C1008,30 µM,91.8
O=C(O[C@@H]1Cc2c(O)cc(O)cc2O[C@@H]1c1cc(O)c(O)c(O)c1)c1cc(O)c(O)c(O)c1,"cytopathic effect, inhibitor",Vero C1008,6.25 µM,0
O=C(Nc1ccccc1F)c1cc2c(=O)n3ccccc3nc2n1Cc1ccccc1,viral replication,Vero,1 µM,92.3
O=c1[nH]c(=O)n([C@@H]2O[C@H](CO)[C@@H](O)[C@@H]2O)cc1/C=C/Br,"viral replication, inhibitor",Vero C1008,1 µM,52.6
COc1cc(-c2cc3c(c(=O)o2)C[C@]2(O)[C@@]4(C)C(=O)C=CC(C)(C)[C@]4(O)CC[C@@]2(C)O3)cc(OC)c1OC,"viral replication, inhibitor",Calu-3,50 µM,101
O=C(O)c1cnc2n1CCc1ccccc1C2=C1CCN(CCc2ccc(OCc3ccc4ccccc4n3)cc2)CC1,"viral replication, inhibitor",Vero C1008,1 µM,50.3
Cn1c(C(=O)Nc2ccc3c(c2)OCCO3)cc2c(=O)n3ccccc3nc21,viral replication,Vero,10 nM,8
CC1(C)CCC[C@]2(C)O[C@H]3CC[C@@]4(C)[C@@H](CC[C@]5(C)[C@@H]4CC[C@]4(C)c6c(C(O)C(=O)O)ccc(O)c6C[C@@H]54)[C@]3(C)CC[C@@H]12 (stereo partly shown),"viral replication, inhibitor",Calu-3,50 µM,0
CC(=O)c1cccc(NC(=O)c2cc3c(=O)n4ccccc4nc3n2C)c1,viral replication,Vero,10 nM,43.8
C[C@@H]1O[C@@H](O[C@H]2[C@H](O[C@H]3CC[C@]4(C)[C@H]5CC=C6[C@@H]7CC(C)(C)CC[C@]7(C(=O)OCc7ccccc7)CC[C@@]6(C)[C@]5(C)CC[C@H]4C3(C)C)O[C@H](CO)[C@@H](O[C@@H]3O[C@@H](C)[C@H](O)[C@@H](O)[C@H]3O)[C@@H]2O)[C@H](O)[C@H](O)[C@H]1O,viral replication,293T/ACE2,20 µM,83.6
O=C(NCCN1CCCC1)c1cc(-c2ccc(CN3CCOCC3)cc2)nc2ccc(F)cc12,"viral replication, inhibitor",Vero C1008,1 µM,45.8
COc1ccc(C[C@@H]2c3cc(Oc4cc(C[C@@H]5c6cc(O)c(OC)cc6CCN5C)ccc4O)c(OC)cc3CCN2C)cc1,"cytopathic effect, inhibitor",Vero C1008,25 µM,0
CC1=C(C/C=C(\C)CC/C=C(\C)Cc2cccc(C(C)C)c2)C(=O)c2ccccc2C1=O,"viral replication, inhibitor",VeroE6/TMPRSS2,"100 µM, 72 h",48
NCC[C@H](O)C(=O)N[C@@H]1C[C@H](N)[C@@H](O[C@H]2O[C@H](CN)[C@@H](O)[C@H](O)[C@H]2O)[C@H](O)[C@H]1O[C@H]1O[C@H](CO)[C@@H](O)[C@H](N)[C@H]1O,viral replication,Vero C1008,50 µM,3
CCCc1nc2ccc(N(CCC)C(=O)c3ccccc3)cc2c(=O)n1Cc1ccc(-c2ccccc2-c2nnn[nH]2)cc1,"viral replication, inhibitor",Vero C1008,1 µM,54.3
Cc1cc(O)c(C=O)c2c1C(=O)Oc1c(cc3c(c1C)C(=O)CC(C)(C)O3)O2,"viral replication, inhibitor",Calu-3,50 µM,99.5
CC1(C)CCC(C)(C)c2cc(C#Cc3ccc(C(=O)O)cc3)ccc21,"viral replication, inhibitor",Vero C1008,1 µM,56.1
Cc1ccc(NC(=O)c2cc3c(=O)n4cccc(C)c4nc3n2C)cc1Cl,viral replication,Vero,1 µM,87.3
CC(C)=CCc1c(O)ccc(C(=O)/C=C/c2ccc(O)cc2)c1O,cytopathic effect,Vero C1008,25 µM,0
